UHRF1 binding: human UHRF1 methylated DNA binding inhibitors; Q96T88; UHRF1 binding to methylated oligo, TR-FRET; inhibition, % at 4.4 µM; 370,000 tested, 0.75% active; AID 687016; in the data active = inhibition above about 21%;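 also: UHRF1 SRA domain binding a hemimethylated CpG hairpin DNA probe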
RBBP9 inh: blocks human serine hydrolase RBBP9 | 220,000 tested, 0.2% active | O75884 | AID 1515 | inhibition, % at 7.94 µM | recombinant RBBP9, FP-Rh probe fluorescence polarization;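 active = inhibition above the campaign mean of all tested compounds plus 3 SD, cut at about 14% in these data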
Target sequence (O75884 whole entry, looked up): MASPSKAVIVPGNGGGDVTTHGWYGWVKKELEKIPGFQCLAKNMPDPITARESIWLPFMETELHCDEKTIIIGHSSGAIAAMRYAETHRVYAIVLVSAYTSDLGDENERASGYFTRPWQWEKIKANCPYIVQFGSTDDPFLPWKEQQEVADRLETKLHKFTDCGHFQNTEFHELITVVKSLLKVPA
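Test system: recombinant human RBBP9. Quantity: 2.5 µM RBBP9 dispensing solution, before mixing. Detection: FP readout at 525/598 nm. Reagent: Serine-hydrolase probe FP-Rh, 375 nM pre-mixing. Measure: % inhibition. Control set: DMSO-treated enzyme wells and wells lacking RBBP9. Buffer or medium: Tris-NaCl-Pluronic buffer, pH 8.0. Times: preincubation 30 min plus labeling 45 min at 25 °C.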
MBD2 DNA inh: blocks human MBD2 binding to methylated DNA; TR-FRET, MBD2 binding to methylated oligonucleotide; 370,000 tested, 0.31% active; Q9UBB5; inhibition, % at 4.4 µM; in the data active = inhibition above about 13%
ABHD5-PLIN5 inh: ABHD5-PLIN5 protein interaction inhibition | AID 602281 | Q00G26+Q8WTS1 | inhibition, % at 4 µM | 360,000 tested, 0.78% active | Split G. princeps luciferase complementation, luminescence, 4 h;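 active = inhibition above the mean inhibition across every tested compound plus 3 SD, cut at about 22% in these data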
PRMT1 inh: blocks human protein arginine methyltransferase 1. inhibition, % at 2.79 µM. Q99873. recombinant PRMT1, activity-based probe fluorescence polarization. 370,000 tested, 1.3% active;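 active = inhibition above about 21% made by adding two undisclosed values, limit read from the data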
Target sequence (Q99873 whole entry, looked up): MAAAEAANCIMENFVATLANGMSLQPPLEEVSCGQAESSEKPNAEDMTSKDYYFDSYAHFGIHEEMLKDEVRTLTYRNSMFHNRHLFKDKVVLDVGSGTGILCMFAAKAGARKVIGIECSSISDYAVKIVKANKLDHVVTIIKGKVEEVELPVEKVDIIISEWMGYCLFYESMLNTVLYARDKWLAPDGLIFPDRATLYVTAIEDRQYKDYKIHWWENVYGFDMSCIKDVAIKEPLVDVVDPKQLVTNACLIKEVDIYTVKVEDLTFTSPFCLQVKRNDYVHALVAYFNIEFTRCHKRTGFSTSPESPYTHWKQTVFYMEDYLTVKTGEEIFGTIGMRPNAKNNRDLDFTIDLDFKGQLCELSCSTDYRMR
LEDGF integ inh: blocks HIV-1 LEDGF/p75-dependent DNA integration; TR-FRET IN-LEDGF/p75 DNA integration, Eu/Cy5; inhibition, % at 3.7 µM; 370,000 tested, 0.64% active;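 active = inhibition above the screen-wide mean plus 3 SD, cut at about 13% in these data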;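 also: signal is the Cy5 over europium emission ratio at 671 and 618 nm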
PRMT1 confirm: confirmation of human PRMT1 inhibitors; shares compounds with PRMT1 inh; recombinant His-PRMT1, activity-based probe fluorescence polarization; inhibition, % at 2.79 µM; 3,300 tested, 42% active; AID 687036;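 active = mean inhibition across replicates above the hit cutoff derived for the earlier primary screen, cut at about 22% in these data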
A number is an active result; . = inactive; / = no result shown. Hits are enriched below; roughly 3.1% of the tested compounds scored in any of these assays.

SMILES	UHRF1 binding	RBBP9 inh	MBD2 DNA inh	ABHD5-PLIN5 inh	PRMT1 inh	LEDGF integ inh	PRMT1 confirm
COC(=O)c1nn(-c2ccc(OC)cc2)c(=O)c2c(N)sc(C)c12	.	.	.	.	24.9	.	.
CC(=O)Nc1ccc(SCCCC(=O)c2ccccc2)cc1	.	/	.	.	35	.	39
COC(=O)c1ccc2nc(-c3ccco3)c(Cc3cccc(Cl)c3)n2c1	22	/	.	.	25	.	.
Cc1ccc2sc(C)[n+](CCO)c2c1	.	.	.	.	58.4	.	33.2
O=C(NCSc1ccncn1)c1ccccc1	.	.	.	.	49.4	.	.
C=CCN1[C@@H](C)[C@H](c2ccccc2)Oc2cccc(N3CCCC3)c2S1(=O)=O	.	/	.	/	.	.	/
C[C@H](c1ccccc1)N1C[C@@H](COCc2ccccc2)Oc2cccc(Oc3ccc(F)cc3)c2S1(=O)=O	.	/	.	/	.	.	/
COc1cccc(C2=CC(=O)CC(c3ccco3)C2)c1 (stereo not drawn)	.	/	.	.	31.4	.	.
CC(C)(C)N(NC(=O)Nc1cccc(F)c1)C(=O)c1ccccc1Cl	.	/	.	/	.	.	/
CCCN1CCCCC(NC(=O)c2ccc(F)c(F)c2)C1=O (stereo not drawn)	.	/	.	/	.	.	/
O=c1[nH]c2c(s1)C=Nc1ccccc1N2	.	.	.	.	68.9	.	85.3
Cc1ccc2nc(SCC(=O)N/N=C/c3ccco3)cc(C)c2c1	.	.	.	.	.	.	/
O=C1C=C(NCc2ccccc2)CCC1	.	.	.	.	.	.	/
O=C(NC1CC1)c1cc(=S)[nH]c2ccccc12	.	/	.	.	39	.	.
CCCOc1cccc(C2C(C(=O)c3ccco3)=C(O)C(=O)N2c2nnc(C)s2)c1 (stereo not drawn)	.	/	.	.	32	.	.
CC1(C)Cc2c(c(N3CCOCC3)nc3sc(C(=O)Nc4cccc(Cl)c4)c(N)c23)CO1	.	/	.	.	.	.	/
CCOCCCNC(=O)C1CCN(S(=O)(=O)c2cc3c(cc2Br)CCN3C(=O)CC)CC1	.	/	.	/	.	.	/
O=C(c1cccc(Oc2ccccc2)c1)N1CCC(Oc2cccnc2)CC1	.	/	.	/	.	.	/
COc1ccc(CNC(=O)O[C@H]2CC[C@@]34CCCN3C(=O)CCC[C@H]4[C@H]2C)cc1	.	/	.	/	.	.	/
Cc1ccc2cc3c(N)c(C(=O)Nc4c(C)[nH]c(=O)[nH]c4=O)sc3nc2c1	.	.	.	.	31	.	.
CC(C)c1nnc(SCC(=O)NCCC2=CCCCC2)n1N	.	.	.	.	34.4	.	39.2
CCOC(=O)C1CCN(C2=C(NS(=O)(=O)c3ccc(Cl)cc3)C(=O)c3ccccc3C2=O)CC1	.	.	.	.	.	.	/
C=CCNC(=O)c1ccsc1N	.	/	.	.	27	.	.
O=C(/C=C/c1ccco1)c1ccccc1O	.	.	.	.	.	.	/
CCOc1ccc(N(CC(=O)Nc2c(C)n(C)n(-c3ccccc3)c2=O)S(=O)(=O)c2cccs2)cc1	.	/	.	/	.	.	/
SMILES	UHRF1 binding	RBBP9 inh	MBD2 DNA inh	ABHD5-PLIN5 inh	PRMT1 inh	LEDGF integ inh	PRMT1 confirm
COCCNC(=O)c1ccc(C)c(S(=O)(=O)Nc2ccc(C)cc2)c1	.	.	.	.	36	.	.
S=C(Nc1cccc(Cl)c1)OCCN1CCCC12CCC(c1ccccc1)CC2 (stereo not drawn)	.	/	.	/	44	.	58
CCOc1ccc2nc(SC3CC(=O)N(c4ccccc4)C3=O)sc2c1 (stereo not drawn)	/	.	/	.	/	/	/
NS(=O)(=O)c1cccc2c1c([N+](=O)[O-])cc1nc(O)c(O)nc12	.	/	.	.	26.2	.	27.5
O=C(c1ccncc1)N1CCC(Oc2cccnc2)CC1	.	/	.	/	.	.	/
Cc1ccc(NC(=O)CC2SC3=NCCCN3C2=O)c(C)c1 (stereo not drawn)	.	.	.	.	44	.	40
CCOC(=O)c1ccc(NC(=S)N2CCSC2c2ccc(Cl)cc2)cc1 (stereo not drawn)	.	.	.	.	83.7	.	.
COc1ccc(C2=CSC3=C(C(=O)c4cccc(S(=O)(=O)N(C)C)c4)CCN23)cc1	.	.	.	.	28	.	27
COc1ccc(S(=O)(=O)N(C)C[C@@H]2Oc3c(NC(=O)Nc4ccccc4)cccc3C(=O)N([C@@H](C)CO)C[C@H]2C)cc1	.	/	.	/	.	.	/
COc1cccc(C(=O)/C=C/Nc2ccc(S(=O)(=O)Nc3cccc(C(C)=O)c3)cc2)c1	.	.	.	.	.	.	/
COC(=O)[C@H](C(C)C)N1Cc2nnn(CC3CCCCC3)c2-c2cc(F)ccc2S1(=O)=O	.	/	.	/	.	.	/
CCOC(=O)NC1(NCC(C)C)Oc2ccccc2O1	.	.	.	.	.	.	/
S=c1[nH]c(-c2ccccc2)cn1/N=C/c1cccs1	.	.	.	.	45	.	22
CC(=O)CCC(=O)OCC(=O)Nc1ccc(SC(F)F)cc1	.	.	.	.	27.4	.	24.2
CCOC(=O)C1CCN(C(=O)C(Cc2ccc3c(c2)OCO3)NC(C)=O)CC1 (stereo not drawn)	.	/	.	/	.	.	/
CCOC(=O)c1sc(NNC(=O)c2ccc(C)cc2)nc1C	.	.	.	.	.	.	/
COc1ccc(C2c3sc(=O)[nH]c3SC3C(=O)N(c4ccccc4)C(=O)C32)cc1 (stereo not drawn)	.	.	.	.	27	.	.
COc1cccc(-c2csc(NNC(=O)c3cccs3)n2)c1	.	.	.	.	29.4	.	.
COCCN1Cc2cc(C(=O)OC)c3c(c2C1=O)c1cc(OC)ccc1n3C(=O)c1ccccc1	.	/	.	/	.	.	/
CN[C@H]1C[C@H]2c3[nH]c4c(-c5cccc(C)c5)cccc4c3CCN2C[C@H]1[C@H](C)O	.	/	.	/	.	.	/
NS(=O)(=O)c1cc(C(=O)OC2CCOC2=O)ccc1Cl (stereo not drawn)	.	/	.	.	.	.	/
Cc1ccccc1C(=O)N[C@H](C(=O)N1CCC[C@H]1C(=O)NC1CCCC1)C1CCCCC1	.	/	.	/	.	.	/
COc1ccc(CN2CCN(Cc3ccc(C(F)(F)F)cc3)CC2)c(OC)c1	.	/	.	.	.	.	/

Screening results deposited in PubChem BioAssay by The Scripps Research Institute Molecular Screening Center.
